Tests used:
Cavia porcellus [1] = test: Mean collapse time after pretreatment with compound divided by mean collapse time of untreated control animals at 50 mg/kg po dose; format: functional
Outline: (§1)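 Modified Herxheimer test in conscious sensitized guinea pigs, 4-5 per group. Compound was given orally at 25, 50 or 100 mg/kg 2 or 4 h before antigen challenge. Some groups also received mepyramine 0.5 mg/kg sc 0.5 h before challenge. D = mean collapse time of treated/untreated controls; M+D = mean collapse time of compound+mepyramine/mepyramine-dosed controls.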

Cavia porcellus [2] = species on record: Cavia porcellus; test: Compound was tested for the inhibition of histamine release from sensitized guinea pig chopped lung upon antigen challenge at 10 ug/mL; format: functional
Outline: (§2)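 Guinea pigs sensitized to ovalbumin; lungs taken 3 weeks later, perfused with Tyrode, chopped into 0.5-mm cubes. 100-mg aliquots in Tyrode were preincubated 5 min at 37 °C, then compound or Tyrode and ovalbumin (5 mg in 0.1 mL) were added. Incubation was 15 min at 37 °C with rocking, and supernatant was bioassayed. Unchallenged control gave spontaneous release. Values are % inhibition, mean of ≥4 samples; Student's t-test.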

Cavia porcellus [3] = species on record: Cavia porcellus; test: Inhibition of slow reacting substance of anaphylaxis (SRS-A) release from sensitized guinea pig chopped lung upon antigen challenge at 10 ug/mL; format: functional; outline: as §2
Cavia porcellus [4] = test: Time of dosing of compound before antigen challenge in conscious sensitized guinea pig at 50 mg/kg po dose; format: functional; outline: as §1
Cavia porcellus [5] = test: Mean collapse time after pretreatment with compound and mepyramine divided by mean collapse time of mepyramine-dosed control animals at 50 mg/kg po dose; format: functional; outline: as §1
Cavia porcellus [6] = test: Mean collapse time after pretreatment with compound and mepyramine divided by mean collapse time of mepyramine-dosed control animals at 100 mg/kg po dose; format: functional; outline: as §1
Cavia porcellus [7] = test: Time of dosing of compound before antigen challenge in conscious sensitized guinea pig at 100 mg/kg po dose; format: functional; outline: as §1
Cavia porcellus [8] = test: Mean collapse time after pretreatment with compound divided by mean collapse time of untreated control animals at 100 mg/kg po dose; format: functional; outline: as §1
Cavia porcellus [9] = species on record: Cavia porcellus; test: Inhibition of slow reacting substance of anaphylaxis (SRS-A) release from sensitized guinea pig chopped lung upon antigen challenge.; format: functional; outline: as §2
Homo sapiens [10] = species on record: Homo sapiens; test: Inhibition of Histamine mediator release form passively sensitized human lung upon antigen challenge at 10(ug/mL) dose:; format: functional
Outline: (§3)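 Healthy human lung from carcinoma surgery was chopped into 0.5-mm cubes and passively sensitized 18 h at 18 °C with atopic serum from cocksfoot-pollen-allergic patients. Tissue was preincubated 5 min with compound, challenged with pollen extract (0.1 mL, 1000 noon units) and incubated as for guinea pig lung. Supernatant was bioassayed on guinea pig ileum, with mepyramine-treated (0.4 μg/mL) ileum for SRS-A. Values are % inhibition of mediator release.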

Homo sapiens [11] = species on record: Homo sapiens; test: Inhibition of Slow reacting substance of anaphylaxis (SRS-A) mediator release form passively sensitized human lung upon antigen challenge at 10(ug/mL) dose:; format: functional; outline: as §3
Cavia porcellus [12] = species on record: Cavia porcellus; test: Inhibition of histamine release from sensitized guinea pig chopped lung upon antigen challenge at 10 ug/mL.; format: functional; outline: as §2
Homo sapiens [13] = species on record: Homo sapiens; test: Inhibition of Histamine mediator release form passively sensitized human lung upon antigen challenge at 10 ug/mL dose; format: functional; outline: as §3
Cavia porcellus [14] = test: Mean collapse time after pretreatment with compound and mepyramine divided by mean collapse time of mepyramine-dosed control animals at 25 mg/kg po dose; format: functional; outline: as §1
Cavia porcellus [15] = test: Effect on bronchospasm in conscious sensitized guinea pig upon antigen challenge (herxheimer) at 25 mg/kg po dose; format: functional, Bronchiole; outline: as §1
Cavia porcellus [16] = test: Mean collapse time after pretreatment with compound divided by mean collapse time of untreated control animals at 25 mg/kg po dose; format: functional; outline: as §1
Homo sapiens [17] = species on record: Homo sapiens; test: Inhibition of Slow reacting substance of anaphylaxis (SRS-A) mediator release form passively sensitized human lung upon antigen challenge at 1 ug/mL dose; format: functional; outline: as §3
Homo sapiens [18] = species on record: Homo sapiens; test: Inhibition of Histamine mediator release form passively sensitized human lung upon antigen challenge at 1 ug/mL dose; format: functional; outline: as §3
Homo sapiens [19] = species on record: Homo sapiens; test: Inhibition of Slow reacting substance of anaphylaxis (SRS-A) mediator release form passively sensitized human lung upon antigen challenge at 10 ug/mL dose; format: functional; outline: as §3
Cavia porcellus [20] = test: Time of dosing of compound before antigen challenge in conscious sensitized guinea pig at 25 mg/kg po dose; format: functional; outline: as §1
Cavia porcellus [21] = test: Mean collapse time after pretreatment with compound and mepyramine divided by mean collapse time of mepyramine-dosed control animals at 2 mg/kg po dose; format: functional
Cavia porcellus [22] = test: Mean collapse time after pretreatment with compound divided by mean collapse time of untreated control animals at 2 mg/kg po dose; format: functional
Cavia porcellus [23] = test: Time of dosing of compound before antigen challenge in conscious sensitized guinea pig at 2 mg/kg po dose; format: functional

Row | Compound | Activity (Cavia porcellus [1]) | Inhibition (Cavia porcellus [3]) [%] | Time (Cavia porcellus [4]; dose 50 mg/kg) [h] | Activity (Cavia porcellus [5]) | Inhibition (Cavia porcellus [12]) [%] | Inhibition (Homo sapiens [13]) [%] | Activity (Cavia porcellus [14]) | Activity (Cavia porcellus [16]) | Inhibition (Homo sapiens [17]) [%] | Inhibition (Homo sapiens [18]) [%] | Inhibition (Homo sapiens [19]) [%] | further results
1 | CCc1ccc(O)c(C(=O)c2ccsc2)c1 | 0.8 | 26 | 2 | 2.3 | – | – | – | – | – | – | – | Inhibition (Cavia porcellus [2]): 37%
2 | CCc1ccc(C(=O)c2ccc(F)cc2)c(O)c1 | 1.3 | 5 | – | 2.8 | – | – | – | – | – | – | – | Activity (Cavia porcellus [6]): 2.3; Time (Cavia porcellus [7]): 2 h; Activity (Cavia porcellus [8]): 1.2
3 | CCc1ccc(O)c(S(=O)(=O)c2ccc(Cl)cc2)c1 | – | – | – | – | – | – | – | – | – | – | – | Inhibition (Cavia porcellus [9]): 19%
4 | C=C(c1ccc(C)cc1)c1cc(CC)ccc1O | 1 | 0 | – | 3.5 | – | – | – | – | – | – | – | Inhibition (Homo sapiens [10]): 0%; Inhibition (Homo sapiens [11]): 84%
5 | CCc1ccc(O)c(C(=O)c2ccc(Cl)cc2)c1 | – | 51 | – | – | 3 | 0 | 2.7 | 0.8 | 74 | 0 | 100 | Activity (Cavia porcellus [6]): 1.8; Time of dosing before antigen challenge. (Cavia porcellus [15]): 4 h; Time (Cavia porcellus [7]): 2 h; Activity (Cavia porcellus [8]): 1.4
6 | CCc1ccc(O)c([S+]([O-])c2ccc(Cl)cc2)c1 (centres undefined) | 1 | 48 | 2 | 1.7 | 26 | 31 | 1.7 | 1.3 | 69 | 0 | 99 | Time (Cavia porcellus [20]): 4 h
7 | CCc1ccc(O)c(S(=O)(=O)c2ccccc2)c1 | – | – | – | – | – | – | – | – | – | – | – | Inhibition (Cavia porcellus [9]): 0%
8 | CCc1ccc(O)c(C(=O)c2cccs2)c1 | 0.7 | 59 | 2 | 1.6 | 0 | 0 | – | – | 55 | 0 | 67 | –
9 | CCc1ccc(OC)c(C(O)c2ccc(Cl)cc2)c1 (centres undefined) | – | 14 | – | – | – | – | 2.7 | 0.8 | – | – | – | Time (Cavia porcellus [4]; dose 25 mg/kg, in the assay text read “at 25 mg/kg po dose” for “at 50 mg/kg po dose”): 2 h
10 | CN1CCC(=C2c3ccccc3CC(=O)c3sccc32)CC1 [KETOTIFEN] | – | 38 | – | – | 37 | 23 | – | – | 51 | 0 | 100 | Activity (Cavia porcellus [21]): 3.1; Activity (Cavia porcellus [22]): 4.2; Time (Cavia porcellus [23]): 2 h
